Assay [1] addresses Somatostatin receptor type 3 (Homo sapiens, UniProt P32745). As to the kind of experiment: Binding affinity towards human somatostatin receptor type 3 using [125I][Leu8,D-Trp22,Tyr25]SRIF-28 as radioligand. The procedure, abridged:
(§1)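 Receptor autoradiography on 20-µm cryostat sections of pellets of cells stably expressing the cloned human receptor. Cell hosts: sst1 CHO-K1, sst2 CCL39, sst3 CCL39, sst5 CHO-K1. Sections were incubated with radioligand at 30 000 cpm/100 µL and displaced by unlabeled peptide from 0.1 to 1000 nM. SRIF-28 was run in parallel as control. IC50 was obtained by computer-assisted image quantification against calibrated isotope tissue standards.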

The target in assay [2] is Somatostatin receptor type 4 (Homo sapiens, UniProt P31391). As to the kind of experiment: Binding affinity towards human somatostatin receptor type 4 using [125I][Leu8,D-Trp22,Tyr25]SRIF-28 as radioligand.
Sequence of Somatostatin receptor type 4 (P31391 whole entry): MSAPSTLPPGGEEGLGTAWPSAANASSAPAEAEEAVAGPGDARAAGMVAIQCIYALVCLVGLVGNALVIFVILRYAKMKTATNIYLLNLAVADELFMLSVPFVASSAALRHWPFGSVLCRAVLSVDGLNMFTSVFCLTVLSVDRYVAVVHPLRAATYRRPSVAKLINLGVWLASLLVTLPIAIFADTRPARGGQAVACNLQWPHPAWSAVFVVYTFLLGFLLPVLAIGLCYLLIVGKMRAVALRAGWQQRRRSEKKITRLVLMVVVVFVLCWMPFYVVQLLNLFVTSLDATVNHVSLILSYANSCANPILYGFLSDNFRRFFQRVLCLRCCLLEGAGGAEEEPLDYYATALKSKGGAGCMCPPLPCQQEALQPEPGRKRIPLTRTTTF
Assay [3] deals with Somatostatin receptor type 5 (Homo sapiens, UniProt P35346). The assay is described as follows: Binding affinity towards human somatostatin receptor type 5 using [125I][Leu8,D-Trp22,Tyr25]SRIF-28 as radioligand. The gist of the method:
as §1

Assay [4] concerns the target Somatostatin receptor type 1 (Homo sapiens, UniProt P30872). The assay is described as follows: Binding affinity towards human somatostatin receptor type 1 using [125I][Leu8,D-Trp22,Tyr25]SRIF-28 as radioligand. The procedure, abridged: as §1
In assay [5] the target is Somatostatin receptor type 2 (Homo sapiens, UniProt P30874). As to the kind of experiment: Binding affinity towards human somatostatin receptor type 2 using [125I][Leu8,D-Trp22,Tyr25]SRIF-28 as radioligand. The procedure, abridged: as §1
Sequence of Somatostatin receptor type 2 (P30874 whole entry): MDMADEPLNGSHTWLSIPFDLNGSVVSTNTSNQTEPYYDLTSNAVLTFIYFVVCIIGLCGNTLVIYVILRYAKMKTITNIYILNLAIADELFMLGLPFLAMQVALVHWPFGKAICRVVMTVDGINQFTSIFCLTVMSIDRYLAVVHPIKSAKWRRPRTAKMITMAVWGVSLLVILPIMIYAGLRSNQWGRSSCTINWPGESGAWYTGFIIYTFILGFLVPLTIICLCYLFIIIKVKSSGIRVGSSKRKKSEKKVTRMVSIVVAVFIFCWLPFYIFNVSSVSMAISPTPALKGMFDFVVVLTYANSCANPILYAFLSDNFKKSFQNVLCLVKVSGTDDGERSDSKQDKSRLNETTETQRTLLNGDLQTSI

Molecules are shown by their SMILES.

Sequence of Somatostatin receptor type 1 (P30872 whole entry): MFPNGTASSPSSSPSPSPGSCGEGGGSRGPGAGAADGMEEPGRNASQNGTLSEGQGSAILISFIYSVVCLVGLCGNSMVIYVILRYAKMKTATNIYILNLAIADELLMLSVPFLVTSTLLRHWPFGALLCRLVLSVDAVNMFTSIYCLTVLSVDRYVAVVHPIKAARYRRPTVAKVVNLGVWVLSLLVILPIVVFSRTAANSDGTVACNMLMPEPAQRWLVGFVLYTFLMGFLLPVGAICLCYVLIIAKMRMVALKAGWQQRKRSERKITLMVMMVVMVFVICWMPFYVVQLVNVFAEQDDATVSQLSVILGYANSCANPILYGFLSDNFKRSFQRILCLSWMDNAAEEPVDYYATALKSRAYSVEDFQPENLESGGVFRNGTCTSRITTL
Sequence of Somatostatin receptor type 3 (P32745 whole entry): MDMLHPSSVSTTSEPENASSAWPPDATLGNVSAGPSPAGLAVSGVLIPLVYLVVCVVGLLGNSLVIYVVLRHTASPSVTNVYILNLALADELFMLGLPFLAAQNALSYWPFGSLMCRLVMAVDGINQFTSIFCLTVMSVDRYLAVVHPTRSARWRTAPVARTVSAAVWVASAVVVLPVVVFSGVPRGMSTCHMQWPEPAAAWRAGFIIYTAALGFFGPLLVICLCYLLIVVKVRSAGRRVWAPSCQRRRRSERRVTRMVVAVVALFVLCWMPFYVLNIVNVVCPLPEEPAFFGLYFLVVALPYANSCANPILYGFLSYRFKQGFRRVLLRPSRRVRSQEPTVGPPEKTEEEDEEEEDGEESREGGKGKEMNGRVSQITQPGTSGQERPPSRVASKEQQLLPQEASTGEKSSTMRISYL
Sequence of Somatostatin receptor type 5 (P35346 whole entry): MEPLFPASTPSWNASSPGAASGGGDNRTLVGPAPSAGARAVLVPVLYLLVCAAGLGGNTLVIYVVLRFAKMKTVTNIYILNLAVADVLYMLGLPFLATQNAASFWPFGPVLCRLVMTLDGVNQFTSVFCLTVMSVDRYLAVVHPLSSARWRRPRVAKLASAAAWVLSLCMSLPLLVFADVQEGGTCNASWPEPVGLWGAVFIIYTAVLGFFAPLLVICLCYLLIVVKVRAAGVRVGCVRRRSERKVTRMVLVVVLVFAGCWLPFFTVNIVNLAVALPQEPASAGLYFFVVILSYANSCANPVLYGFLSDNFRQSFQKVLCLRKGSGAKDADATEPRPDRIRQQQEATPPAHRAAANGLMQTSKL

On to `C[C@@H](O)[C@@H]1NC(=O)[C@H](CCCCN)NC(=O)[C@@H](Cc2c[nH]c3ccccc23)NC(=O)[C@H](Cc2ccccc2)NC(=O)[C@H](Cc2ccccc2)NC(=O)[C@@H](N)CSSC[C@@H](C(=O)O)NC(=O)[C@H](Cc2ccc(O)cc2)NC1=O` (stereo in doubt), for which the IC50 turned out to be 8.2 nM in assay [1]; 0.51 nM in assay [2]; 4.8 nM in assay [3]; 10.3 nM in assay [4]; 15.5 nM in assay [5].
In the same order, the values of `C[C@@H](O)[C@@H]1NC(=O)[C@H](CCCCN)NC(=O)[C@H](Cc2c[nH]c3ccccc23)NC(=O)[C@H](Cc2ccccc2)NC(=O)[C@H](Cc2ccccc2)NC(=O)[C@@H](N)CSSC[C@@H](C(=O)O)NC(=O)[C@H](Cc2ccc(O)cc2)NC1=O` (stereo in doubt) are 10 nM, 1.3 nM, 24 nM, 6.5 nM and 43 nM.

The term IC50 denotes the concentration needed to halve the response being measured.

Values taken from ChEMBL document CHEMBL1144907, “Novel sst(4)-selective somatostatin (SRIF) agonists. 3. Analogues amenable to radiolabeling” (J Med Chem, 2003).
